# Results from BindingDB's records for doi:10.1016/j.bmcl.2005.07.045 (Shanghai Second Medical University, 2005).
# Biological target: Muscarinic acetylcholine receptor M1/M2/M3/M4/M5
# Assay: Agonistic activity against Muscarinic acetylcholine receptor of guinea pig ileal longitudinal muscle
# Method in brief: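 Ileal longitudinal muscle strips (1.5 cm) in 10 ml organ baths under 500 mg tension, equilibrated 30 min with bath fluid changed every 10 min. Isotonic contractions recorded during cumulative addition, about 3-fold concentration steps once each response is steady. Response expressed as percent of carbachol maximum. pEC50 determined graphically from dose–response curves, mean of three tests, t test.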
row,Structure (SMILES),EC50
1,CC(=O)OC1CC2CC(OC(=O)c3ccc(C)cc3)CC1N2C (centres undefined),4.36 µM
2,CC(=O)OC1CC2CC(=O)CC1N2C (centres undefined),14.7 µM
3,CCCCCCCCCC(=O)OC1CC2CC(OC(C)=O)C(C1)N2C (centres undefined),0.263 µM
4,CCCCCCC(=O)OC1CC2CC(OC(C)=O)C(C1)N2C (centres undefined),0.0269 µM
5,CC(=O)OC1CC2CC(OC(=O)/C=C\c3ccccc3)CC1N2 (centres undefined),1.99 µM
6,COc1ccc(C(=O)OC2CC3CC(OC(C)=O)C(C2)N3C)cc1 (centres undefined),30.1 µM
7,COc1ccc(S(=O)(=O)OC2CC3CC(OC(C)=O)C(C2)N3C)cc1 (centres undefined),0.0933 µM
8,CC(=O)OC1CC2CC(OC(C)=O)C(C1)N2C (centres undefined),4.46 µM
9,CCCCCCCC(=O)OC1CC2CC(OC(C)=O)C(C1)N2C (centres undefined),0.00174 µM
10,CC(=O)OC1CC2NC1CCC2O (centres undefined),0.0794 µM
11,CC(=O)OC1CC2CC(OS(=O)(=O)c3cccc(C)c3)CC1N2C (centres undefined),0.0891 µM
12,CCC(=O)OC1CC2CC(OC(=O)CC)C(C1)N2C (centres undefined),42.6 µM
13,CCCC(=O)OC1CC2CC(OC(C)=O)C(C1)N2C (centres undefined),5.01 µM
14,CC(=O)OC1CC2CC(OS(=O)(=O)c3ccccc3)CC1N2C (centres undefined),0.0501 µM
15,CCCCCC(=O)OC1CC2CC(OC(=O)CCCCC)C(C1)N2C (centres undefined),0.00479 µM
16,CN1C2CC(=O)CC1C(O)C2 (centres undefined),407 µM
17,CC(=O)OC1CC2CC(OC(=O)/C=C\c3ccccc3)CC1N2C (centres undefined),117 µM
18,CC(=O)OC1CC2CC(OS(=O)(=O)c3ccc(C)cc3)CC1N2C (centres undefined),0.104 µM
19,CC(=O)OC1CC2CC(OS(=O)(=O)c3ccc([N+](=O)[O-])cc3)CC1N2C (centres undefined),0.0447 µM
20,CCCCCC(=O)OC1CC2CC(OC(C)=O)C(C1)N2C (centres undefined),0.00646 µM
21,CC(=O)OC1CC2CCC(C1)N2C (centres undefined),79.4 µM
22,CC(=O)OC1CC2CC(Cl)CC1N2C (centres undefined),11.4 µM
23,CC(=O)OC1CC2CCCC1N2 (centres undefined) [Acetic acid 8-aza-bicyclo[3.2.1]oct-6-yl ester],0.00617 µM
24,CC(=O)OC1CC2CCCC1N2C (centres undefined) [Acetic acid 8-methyl-8-aza-bicyclo[3.2.1]oct-6-yl ester],24.5 µM
